These results are taken from ChEMBL document CHEMBL4819027, “Design, synthesis and biological evaluation of novel 2-(4-(1H-indazol-6-yl)-1H-pyrazol-1-yl)acetamide derivatives as potent VEGFR-2 inhibitors” (Eur J Med Chem, 2021).

The source made the active and inactive calls. No cut-off for these calls is given here.

Test [1] relates to HGC-27. The test can be described thus: Induction of apoptosis in human HGC-27 cells assessed as early apoptotic cells level at 1 uM incubated for 24 hrs by propidium iode and annexin V-FITC staining based flow cytometry (reference value: 1.48%). Type of test: functional. Summed up: (§1)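 HGC-27 cells (1.0 × 10⁶ per 60 mm dish) were treated 24 h with 0.1% DMSO or compound (0.1, 0.5, 1 μM). Cells were stained with Annexin V-FITC in HEPES/NaCl/CaCl₂ binding buffer (pH 7.4) for 15 min at room temperature, then with PI for 10 min. About 10 000 events were acquired by flow cytometry to give viable, early apoptotic, late apoptotic and necrotic fractions.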

The subject of test [2] is HGC-27. The test can be described thus: Induction of apoptosis in human HGC-27 cells assessed as necrotic cells level at 1 uM incubated for 24 hrs by propidium iode and annexin V-FITC staining based flow cytometry (reference value: 1.64%). Type of test: functional. In outline:
as §1

The target of test [3] is T1, Vascular endothelial growth factor receptor 2 (Homo sapiens, UniProt P35968). The test can be described thus: Inhibition of VEGFR2 in human HGC-27 cells assessed as downregulation of VEGFR2 phosphorylation at Tyr1175 at 0.1 to 1 uM after 24 hrs by Westernblot analysis. In kind it is cell-based. The settings on record: dose 0.1-1 µM. Summed up:
(§2)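 HGC-27 cells (1.0 × 10⁶ per 60 mm dish) were treated 24 h with 0.1% DMSO or compound (0.1, 0.5, 1 μM). RIPA lysates with phosphatase inhibitor were quantified by BCA and resolved on 8–12% SDS-PAGE onto nitrocellulose. Blots were probed for p-VEGFR-2 (Tyr1175), p-PI3K (Tyr607), p-AKT (Thr308) and p-mTOR (Ser2448), with ECL detection and densitometry; mean ± SEM.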

Test [4] deals with HGC-27. The test can be described thus: Induction of apoptosis in human HGC-27 cells assessed as total apoptotic cells level at 1 uM incubated for 24 hrs by propidium iode and annexin V-FITC staining based flow cytometry. Type of test: functional. Summed up: as §1
A further test concerns HUVEC. Nature of the test: Antiangiogenic activity against HUVEC cells assessed as reduction in VEGF-induced tube surface area at 1 to 10 uM incubated for 12 hrs by matrigel-based assay. The settings on record: Homo sapiens, dose 1-10 µM. In kind it is functional, cell-based. In outline: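 HUVECs at 4 × 10⁵ cells/mL seeded on Matrigel that had been polymerized 1 h at 37 °C. Cells were stimulated with 20 ng/mL VEGF and treated with compound (1, 2.5, 5 and 10 μM) or 0.1% DMSO vehicle for 12 h at 37 °C. Tubes were imaged by inverted microscopy. Tube length, surface area and branch points were quantified as pixel area.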

Test [5] deals with HGC-27. The test can be described thus: Antiproliferative activity against human HGC-27 cells assessed as cell growth inhibition after 72 hrs by MTT assay. In kind it is functional, cell-based. The settings on record: HGC-27, 72 h. In outline: (§3)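 Log-phase cells were seeded at 5 × 10³ per well and attached 24 h. HT-29 and GES-1 were grown in DMEM-based medium, A549/HepG2/HGC-27 in RPMI-1640, HUVEC in ECM with ECGS; all media had 10% FBS. Cells were exposed to graded compound concentrations for 72 h at 37 °C. MTT (5 mg/mL stock) was added for 4 h, formazan dissolved in DMSO, and A490 read. IC50 was obtained by nonlinear sigmoidal regression; mean ± S.E. of three experiments.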

Test [6] relates to HGC-27. Nature of the test: Up regulation of E-cadherin expression in human HGC-27 cells at 1 uM measured after 24 hrs by immunoblot analysis. Type of test: functional, cell-based. Summed up:
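HGC-27 seeded 1.0×10^6 cells/dish in RPMI-1640/10% FBS; 24 h with compound (0.1, 0.5, 1 µM), 0.1% DMSO vehicle or sorafenib. RIPA lysates with PMSF/phosphatase inhibitor, BCA-normalized, 8–12% SDS-PAGE, nitrocellulose, milk block, primary antibodies overnight 4 °C, HRP secondaries, ECL; E-cadherin band densitometry; mean ± SD, three independent experiments.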

The target in test [7] is T1, Vascular endothelial growth factor receptor 2. Nature of the test: Inhibition of VEGFR2 in human HGC-27 cells assessed as reduction in VEGFR-2 phosphorylation after 24 hrs by westernblot analysis. In kind it is cell-based. Summed up: as §2
In test [8] the test system is HGC-27. The test can be described thus: Antimigratory activity against human HGC-27 cells assessed as relative closure of scratches at 0.5 uM measured after 24 hrs by scratch wound healing assay relative to control. In kind it is functional. Summed up:
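HGC-27 monolayers at 80–90% confluence were serum-starved 12 h, then scratched to give 1 mm lanes. After a PBS wash, cells received complete medium with or without compound (0.1, 0.5, 1 μM). Wounds were imaged at 0, 6 and 24 h. Relative scratch closure was quantified against untreated control; mean ± SD of three experiments.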

The next test concerns GES1. The test can be described thus: Cytotoxicity against human GES-1 cells assessed as inhibition of cell growth incubated for 72 hrs by MTT assay. Type of test: cell-based. The settings on record: GES1, 72 h. Summed up: as §3
In test [9] the test system is HGC-27. The test can be described thus: Induction of apoptosis in human HGC-27 cells assessed as viable cells level at 0.1 uM incubated for 24 hrs by propidium iode and annexin V-FITC staining based flow cytometry (reference value: 96.0%). Type of test: functional. In outline:
as §1

The test system of another test is A549. The test can be described thus: Antiproliferative activity against human A549 cells assessed as cell growth inhibition after 72 hrs by MTT assay. In kind it is functional, cell-based. The settings on record: A549, 72 h. Summed up:
as §3

Test [10] has as its system HGC-27. The test can be described thus: Induction of apoptosis in human HGC-27 cells assessed as late apoptotic cells level incubated for 24 hrs by propidium iode and annexin V-FITC staining based flow cytometry. Type of test: functional, cell-based. The settings on record: dose 0.1-1 µM. Summed up: as §1
Another test has as its system HepG2. The test can be described thus: Antiproliferative activity against human HepG2 cells assessed as cell growth inhibition after 72 hrs by MTT assay. In kind it is functional, cell-based. The settings on record: HepG2, 72 h. In outline:
as §3

T1 sequence (P35968 whole entry): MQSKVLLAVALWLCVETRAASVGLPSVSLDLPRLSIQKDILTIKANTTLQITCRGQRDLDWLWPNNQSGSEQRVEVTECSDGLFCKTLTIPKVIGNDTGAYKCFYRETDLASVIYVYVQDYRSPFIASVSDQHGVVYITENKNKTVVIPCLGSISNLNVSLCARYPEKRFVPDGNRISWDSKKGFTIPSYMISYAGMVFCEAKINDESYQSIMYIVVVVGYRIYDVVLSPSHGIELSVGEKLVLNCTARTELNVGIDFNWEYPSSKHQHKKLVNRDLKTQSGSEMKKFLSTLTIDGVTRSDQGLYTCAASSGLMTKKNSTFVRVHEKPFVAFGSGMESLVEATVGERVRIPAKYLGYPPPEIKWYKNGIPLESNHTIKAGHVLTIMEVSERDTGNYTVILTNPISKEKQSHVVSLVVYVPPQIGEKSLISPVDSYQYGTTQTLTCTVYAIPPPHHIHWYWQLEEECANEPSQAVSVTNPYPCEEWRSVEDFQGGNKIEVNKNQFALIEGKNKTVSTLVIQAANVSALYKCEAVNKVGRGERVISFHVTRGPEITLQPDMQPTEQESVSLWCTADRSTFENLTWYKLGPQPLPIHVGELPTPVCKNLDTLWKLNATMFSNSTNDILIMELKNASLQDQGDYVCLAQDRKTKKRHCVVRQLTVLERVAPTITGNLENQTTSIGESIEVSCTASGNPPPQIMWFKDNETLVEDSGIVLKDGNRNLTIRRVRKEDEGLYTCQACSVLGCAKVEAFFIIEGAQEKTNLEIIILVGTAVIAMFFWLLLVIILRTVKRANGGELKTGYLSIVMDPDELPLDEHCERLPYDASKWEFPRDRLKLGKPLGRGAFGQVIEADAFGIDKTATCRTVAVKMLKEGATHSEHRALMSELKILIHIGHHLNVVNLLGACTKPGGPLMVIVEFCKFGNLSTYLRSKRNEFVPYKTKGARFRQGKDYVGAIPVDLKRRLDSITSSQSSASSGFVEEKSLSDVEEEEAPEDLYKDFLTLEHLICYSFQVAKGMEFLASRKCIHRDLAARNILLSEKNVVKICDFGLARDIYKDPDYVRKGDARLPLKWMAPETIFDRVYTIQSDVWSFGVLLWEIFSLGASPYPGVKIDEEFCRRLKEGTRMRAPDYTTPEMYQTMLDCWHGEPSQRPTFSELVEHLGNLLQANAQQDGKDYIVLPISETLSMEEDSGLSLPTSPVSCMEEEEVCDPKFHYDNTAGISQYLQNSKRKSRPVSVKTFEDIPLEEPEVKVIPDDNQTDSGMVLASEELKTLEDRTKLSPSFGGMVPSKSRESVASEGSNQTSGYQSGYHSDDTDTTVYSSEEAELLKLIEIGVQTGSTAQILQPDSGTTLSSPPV

As to `CC(=O)Nc1n[nH]c2cc(-c3cnn(CC(=O)Nc4ccc(C)c(C(F)(F)F)c4)c3)ccc12`, the Activity was 11.8% with HGC-27 [1]; 9.59% in the test on HGC-27 [2]; 28.8% with HGC-27 [4]; “Dose-Dependent Effect” with HGC-27 [6]; 90.5% in the test on HGC-27 [9]; “Dose-Dependent Effect” in the test with HGC-27 [10]. In addition, the inhibition entry in test [3] is “Active”. The outcome in the test with HUVEC was Active. Besides, the IC50 stood at 0.36 µM in the test on HGC-27 [5], 187 µM in the test on GES1, 4.31 µM in the test on A549 and 15 µM with HepG2. Further, the inhibition entry in test [7] was “Dose-Dependent Effect”. The inhibition at 0.5 µM in the test on HGC-27 [8] is 28%.
